According to ChEMBL document CHEMBL1123129, “Hypolipidemic activity of indan-1,3-dione derivatives in rodents” (J Med Chem, 1985):

Experiments:
[1] = target: Acetyl-CoA carboxylase 1 (Mus musculus) (UniProt Q5SWU9); assay: In Vitro evaluation for the CF1 liver enzyme activity on Acetyl-CoA carboxylase at concentration 100 uM
Outline: (§1)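 Liver was taken from CF1 male mice and made into 10% homogenates, which were incubated with test compound at 50, 100 or 200 µM. Each enzyme was assayed by its literature method, and protein was measured by Lowry. N = 6. Activity is expressed as % of untreated control ± SD.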

[2] = target: T1, ATP-citrate synthase (Mus musculus) (UniProt Q91V92); assay: In Vitro evaluation for the CF1 liver enzyme activity on ATP-Citrate Lyase exchange at concentration 100 uM; outline: as §1
T1 sequence (whole entry): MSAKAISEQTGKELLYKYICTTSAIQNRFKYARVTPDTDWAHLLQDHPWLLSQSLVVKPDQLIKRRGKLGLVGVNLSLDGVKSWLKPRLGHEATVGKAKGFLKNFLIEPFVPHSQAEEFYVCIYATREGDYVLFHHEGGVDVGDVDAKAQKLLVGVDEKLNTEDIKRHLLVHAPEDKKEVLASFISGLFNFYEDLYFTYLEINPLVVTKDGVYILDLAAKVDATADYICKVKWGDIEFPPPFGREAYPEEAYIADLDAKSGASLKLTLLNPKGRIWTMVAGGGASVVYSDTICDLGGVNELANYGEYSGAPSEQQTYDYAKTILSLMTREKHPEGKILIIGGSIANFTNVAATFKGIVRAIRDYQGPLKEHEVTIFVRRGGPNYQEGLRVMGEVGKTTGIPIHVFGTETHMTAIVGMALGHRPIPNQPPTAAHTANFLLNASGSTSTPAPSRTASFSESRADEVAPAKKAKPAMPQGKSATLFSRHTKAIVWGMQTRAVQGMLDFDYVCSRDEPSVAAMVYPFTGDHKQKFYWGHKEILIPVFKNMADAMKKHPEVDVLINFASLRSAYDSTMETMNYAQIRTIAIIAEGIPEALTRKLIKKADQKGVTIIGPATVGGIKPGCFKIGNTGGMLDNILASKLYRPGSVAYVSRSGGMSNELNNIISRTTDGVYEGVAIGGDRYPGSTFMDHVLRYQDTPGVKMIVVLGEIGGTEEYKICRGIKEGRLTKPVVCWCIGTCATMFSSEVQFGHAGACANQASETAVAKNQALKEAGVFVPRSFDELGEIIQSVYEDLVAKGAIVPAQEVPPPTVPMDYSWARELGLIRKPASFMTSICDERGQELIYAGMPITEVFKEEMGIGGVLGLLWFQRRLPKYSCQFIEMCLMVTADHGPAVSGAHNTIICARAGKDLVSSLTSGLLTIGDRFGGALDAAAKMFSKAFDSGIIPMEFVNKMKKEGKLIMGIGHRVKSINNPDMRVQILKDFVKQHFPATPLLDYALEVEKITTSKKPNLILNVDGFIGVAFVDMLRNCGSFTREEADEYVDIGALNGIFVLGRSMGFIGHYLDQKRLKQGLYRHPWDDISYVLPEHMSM

[3] = test system: Mus musculus; assay: In Vivo effect for the hypolipidemic activity on Acetyl-CoA carboxylase in CF1 mice after 16 days administered orally at a dose of 10 mg/kg; assay type: functional; conditions: route oral
Outline: (§2)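 CF1 male mice are dosed orally at 10–60 mg/kg per day for 16 days, with 1% CMC as the control vehicle. Liver is homogenized at 10% in 0.25 M sucrose + 0.001 M EDTA, pH 7.2. Enzymes are assayed by literature methods, with Lowry protein. Activity is given as % of control (X ± SD, N = 6), with p from Student's t test.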

[4] = test system: Mus musculus; assay: In Vivo effect for the hypolipidemic activity on Acetyl-CoA carboxylase in CF1 mice after 16 days administered orally at a dose of 40 mg/kg; assay type: functional; conditions: route oral; outline: as §2
[5] = target: T2, Sterol O-acyltransferase 1 (Mus musculus) (UniProt Q61263); assay: In Vivo effect for the hypolipidemic activity on Acyl-COA cholesterol acyltransferase in CF1 mice after 16 days of oral administration at a dose of 10 mg/kg; assay type: functional, organism-based; design: dose 10 mg/kg; outline: as §2
T2 sequence (whole entry): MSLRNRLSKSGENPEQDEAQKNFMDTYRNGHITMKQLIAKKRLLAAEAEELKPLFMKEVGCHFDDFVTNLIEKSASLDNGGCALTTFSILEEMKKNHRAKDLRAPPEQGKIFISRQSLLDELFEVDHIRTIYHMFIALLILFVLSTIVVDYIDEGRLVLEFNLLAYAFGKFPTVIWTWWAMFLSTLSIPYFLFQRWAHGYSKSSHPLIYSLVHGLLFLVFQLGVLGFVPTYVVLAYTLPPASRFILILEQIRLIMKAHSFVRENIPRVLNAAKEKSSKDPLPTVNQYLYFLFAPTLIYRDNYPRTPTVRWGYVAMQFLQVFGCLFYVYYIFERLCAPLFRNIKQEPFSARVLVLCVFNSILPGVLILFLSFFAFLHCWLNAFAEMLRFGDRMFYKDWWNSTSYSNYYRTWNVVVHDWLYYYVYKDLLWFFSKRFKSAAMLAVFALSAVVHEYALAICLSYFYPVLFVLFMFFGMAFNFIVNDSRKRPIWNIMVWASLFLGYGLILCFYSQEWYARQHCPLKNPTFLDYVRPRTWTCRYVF

[6] = target: T2, Sterol O-acyltransferase 1 (Mus musculus); assay: In Vivo effect for the hypolipidemic activity on Acyl-COA cholesterol acyltransferase in CF1 mice after 16 days of oral administration at a dose of 60 mg/kg; assay type: functional, organism-based; design: dose 60 mg/kg; outline: as §2
[7] = test system: Rattus norvegicus; assay: Compound was evaluated for the hypolipidemic activity at 20 mg/kg per day orally for 14 days on lipid content in rat feces.; assay type: functional; conditions: route oral
Outline: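 Male Sprague–Dawley rats were dosed orally for 14 days. Liver, small intestine and a 24-h fecal collection were lipid-extracted. Extracts were assayed for cholesterol (modified Liebermann–Burchard), triglyceride (enzymatic kit), neutral lipids, phospholipids and protein. Values are % of 1% CMC vehicle control, mean ± SD, N = 6.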

[8] = test system: Rattus norvegicus; assay: Compound was evaluated for the hypolipidemic activity at 20 mg/kg per day orally for 14 days on triglycerides content in rat VLDL; assay type: functional; conditions: route oral
Outline: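 Male Sprague–Dawley rats (~300 g) were dosed orally each day. Blood was drawn from the abdominal vein. Lipoprotein fractions (chylomicron, VLDL, LDL, HDL) were separated by the Hatch–Lees and Havel methods. Each fraction was assayed for cholesterol, triglyceride (enzymatic kit), neutral lipids, phospholipids and Lowry protein. Values are % of 1% CMC vehicle control, N = 6.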

[9] = test system: Rattus norvegicus; assay: Compound was evaluated for the hypolipidemic activity in Sprague-Dawley rats at a dose of 20 mg/kg orally for Serum cholesterol at 9th day; assay type: functional; conditions: route oral
Outline: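 Sprague–Dawley male rats (~350 g) received 20 mg/kg per day orally, with 1% CMC as the vehicle control; N = 6. Tail-vein blood was taken between 8:00 and 9:30 a.m. on days 9 and 16 and spun for 3 min to obtain serum. Cholesterol was measured by a modified Liebermann–Burchard reaction and triglyceride by kit. Values are % control ± SD; significance by Student's t test.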

[10] = test system: Mus musculus; assay: In Vivo effect for the hypolipidemic activity on phosphatidate phosphohydrolase in CF1 mice after 16 days administered orally at a dose of 20 mg/kg; assay type: organism-based; design: dose 20 mg/kg; outline: as §2

- Control [1]: 93%
- Control [2]: 51%
- Control [5]: 92%
- Control [6]: 48%
Structure (SMILES): COc1ccc(C2C(=O)c3ccccc3C2=O)cc1 [ANISINDIONE]
- Control [3]: 89%
- Control [4]: 98%
- Control [7]: 103%
- Control [8]: 72%
- Control [9]: 74%
- Control [10]: 35%
